“Also recorded” adds a separate entry of the source.
Tests used:
[1] = target: T1, GGDPS (Homo sapiens, UniProt O95749); conditions: cited from earlier work
T1 sequence (O95749 1-300): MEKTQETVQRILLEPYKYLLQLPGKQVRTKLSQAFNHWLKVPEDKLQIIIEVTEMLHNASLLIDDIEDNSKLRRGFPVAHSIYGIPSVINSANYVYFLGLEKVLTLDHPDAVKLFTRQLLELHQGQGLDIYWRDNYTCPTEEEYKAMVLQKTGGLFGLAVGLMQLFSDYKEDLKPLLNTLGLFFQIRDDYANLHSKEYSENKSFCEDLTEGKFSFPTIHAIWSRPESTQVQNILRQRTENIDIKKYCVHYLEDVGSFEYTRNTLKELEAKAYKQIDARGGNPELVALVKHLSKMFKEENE

[2] = tested on: Rap1a geranylgeranylation in RPMI-8226 cells; assay: Immunoblot of unmodified Rap1a in RPMI-8226 cells; type: cell-based, human; conditions: 48 hours; for disruption of Rap1a geranylgeranylation (accumulation of unmodified Rap1a): 10 µM, Figure 3A; for concentration at which unmodified Rap1a is observed: tested at 0.1, 1, 10 µM
How it was run: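 Whole-cell lysates were made in RIPA buffer with protease/phosphatase inhibitors, BCA-normalised, and run on SDS-PAGE/PVDF immunoblot. The antibody recognises only unmodified Rap1a; β-tubulin was the loading control; detection was HRP/ECL. Gels represent two independent experiments.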

[3] = target: T2, GGTase II (Rattus norvegicus, UniProt Q08602+Q08603); assay: GGTase II enzyme assay; type: biochemical; conditions: for inhibitory activity against GGTase II: at concentrations up to 1 mM
T2 sequence (Q08602 1-567): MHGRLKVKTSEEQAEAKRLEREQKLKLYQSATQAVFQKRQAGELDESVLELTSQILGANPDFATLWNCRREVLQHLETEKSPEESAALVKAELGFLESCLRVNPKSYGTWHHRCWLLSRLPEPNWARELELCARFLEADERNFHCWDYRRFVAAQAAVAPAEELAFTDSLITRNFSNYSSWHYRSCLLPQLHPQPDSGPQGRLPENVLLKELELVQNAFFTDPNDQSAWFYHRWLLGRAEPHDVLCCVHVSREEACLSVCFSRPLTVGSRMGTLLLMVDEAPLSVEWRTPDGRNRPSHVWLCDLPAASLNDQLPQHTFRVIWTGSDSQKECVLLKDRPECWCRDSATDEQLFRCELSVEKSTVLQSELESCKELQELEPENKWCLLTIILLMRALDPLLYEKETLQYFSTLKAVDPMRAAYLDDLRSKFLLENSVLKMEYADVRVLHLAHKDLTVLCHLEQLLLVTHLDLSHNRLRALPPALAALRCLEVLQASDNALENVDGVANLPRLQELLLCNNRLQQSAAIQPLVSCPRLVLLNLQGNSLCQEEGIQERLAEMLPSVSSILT
T2 sequence (Q08603 1-331): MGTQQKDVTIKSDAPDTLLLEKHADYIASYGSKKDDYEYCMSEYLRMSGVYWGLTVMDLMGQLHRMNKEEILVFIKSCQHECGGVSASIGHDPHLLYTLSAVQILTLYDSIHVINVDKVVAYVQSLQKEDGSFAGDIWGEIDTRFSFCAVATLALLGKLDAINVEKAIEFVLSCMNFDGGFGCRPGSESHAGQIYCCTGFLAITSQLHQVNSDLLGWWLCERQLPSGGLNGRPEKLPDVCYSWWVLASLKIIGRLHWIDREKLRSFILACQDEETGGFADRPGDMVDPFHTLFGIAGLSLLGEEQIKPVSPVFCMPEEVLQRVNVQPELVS
How it was run: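 Reaction mix: 30 nM recombinant GGTase II, 2 µM His-tagged Rab1A (E. coli-expressed, Ni-NTA purified) and 1 µM REP-2 in 50 mM sodium HEPES, 5 mM MgCl₂, 1 mM DTT, 1 mM NP-40, ±test compound. Started with 5 µM [³H]-GGPP, 20 min at 37 °C, stopped with 10% HCl/EtOH. P-81 filters were EtOH-washed and scintillation-counted. IC50 came from concentration-response curves.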

[4] = tested on: Rab6 geranylgeranylation in RPMI-8226 cells; type: cell-based, human; conditions: 10 µM, 48 hours, Figure 3A
How it was run: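 Triton X-114 lysis gave aqueous (cytosolic) and detergent (membrane) fractions. Equal protein (BCA) was run on SDS-PAGE and blotted to PVDF for Rab6 with HRP/ECL detection. Loading controls were β-tubulin (aqueous) and calnexin (detergent). Gels represent two independent experiments.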

[5] = target: T1, GGDPS; assay: GGDPS enzyme assay; type: biochemical; conditions: in vitro enzyme assay
[6] = tested on: monoclonal protein trafficking in RPMI-8226 cells; assay: Monoclonal protein quantitation; type: cell-based, human; conditions: 10 µM, 48 hours, Figure 5
How it was run: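 Cells were lysed in RIPA with protease/phosphatase inhibitors and protein measured by BCA. Intracellular lambda light chain was quantified by human lambda light chain ELISA. Results are % untreated control, mean ± SD, n=3, unpaired two-tailed t-test (α 0.05).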

[7] = target: T2, GGTase II; conditions: ref our prior studies; cited from earlier work
[8] = tested on: intracellular GGPP levels in RPMI-8226 cells; assay: Measurement of intracellular GGPP levels in RPMI-8226 cells; type: cell-based, human; conditions: 1 µM, 24 hours, Figure 4
How it was run: (§1)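 Isoprenoid pyrophosphates were extracted in butanol/75mM ammonium hydroxide/ethanol (1:1.25:2.75) and dried under nitrogen. FPP was coupled to fluorescent GCVLS by FTase and GGPP to GCVLL by GGTase I. Peptides were quantified by reversed-phase HPLC-fluorescence. Results are % untreated control, mean ± SD, n=2, unpaired two-tailed t-test.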

[9] = tested on: intracellular FPP levels in RPMI-8226 cells; assay: Measurement of intracellular FPP levels in RPMI-8226 cells; type: cell-based, human; conditions: 1 µM, 24 hours, Figure 4
How it was run: as §1

[10] = target: FTase (Rattus norvegicus, UniProt Q02293+Q04631); assay: FTase enzyme assay; type: biochemical
How it was run: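 Ran 1 h at 30 °C, then ice and acetonitrile/5% HCl stop. Centrifuged supernatant went to HPLC with fluorescence detection of prenylated peptide. IC50 came from concentration-response curves.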

IC50 [3] [µM] | Molecule | disruption of Rap1a geranylgeranylation (accumulation of unmodified Rap1a) [2] | inhibitory activity against GGTase II [3] | disruption of Rab6 geranylgeranylation (Rab6 in aqueous fraction) [4] | effect on intracellular lambda light chain levels [6] | other results
 | 2E,6Z-farnesylbisphosphonate [Compound 22] |  |  |  |  | fold less potent GGDPS inhibitor than the 2E,6E-isomer ([1]; farnesyl bisphosphonate isomers): approximately 6 fold
> 1000 | CC(C)=CCC[C@@]1(C)O[C@@H]1Cn1cc(CC(P(=O)([O-])[O-])P(=O)([O-])[O-])nn1.[Na+].[Na+].[Na+].[Na+] (racemic) [Compound 12, Sodium (E)-(2-(1-((3-methyl-3-(4-methylpent-3-en-1-yl)oxiran-2-yl)methyl)-1H-1,2,3-triazol-4-yl)ethane-1,1-diyl)bis(phosphonate)] | neither of the epoxide derivatives (12 and 20) displayed activity in this assay | neither of the individual olefin isomers (11 or 19) nor the related epoxides (12 or 20) displayed inhibitory activity | neither of the epoxide derivatives (12 and 20) displayed activity in this assay |  | 
> 1000 | CC(C)=CCC[C@]1(C)O[C@@H]1Cn1cc(CC(P(=O)([O-])[O-])P(=O)([O-])[O-])nn1.[Na+].[Na+].[Na+].[Na+] (racemic) [Compound 20, Sodium (Z)-(2-(1-((3-methyl-3-(4-methylpent-3-en-1-yl)oxiran-2-yl)methyl)-1H-1,2,3-triazol-4-yl)ethane-1,1-diyl)bis(phosphonate)] | neither of the epoxide derivatives (12 and 20) displayed activity in this assay | neither of the individual olefin isomers (11 or 19) nor the related epoxides (12 or 20) displayed inhibitory activity | neither of the epoxide derivatives (12 and 20) displayed activity in this assay |  | GGDPS activity, comparison in words [5]: reduces the activity against GGDPS to a level comparable to the geranyl triazole
> 1000 | CC(C)=CCCC(C)=CCn1cc(CC(P(=O)([O-])[O-])P(=O)([O-])[O-])nn1.[Na+].[Na+].[Na+].[Na+] [Compound 1] | A similar pattern was displayed |  | A similar pattern was displayed | induces an accumulation of intracellular lambda light chain equivalent to that induced by the positive control DGBP | inhibition of GGTase II [7]: does not inhibit GGTase II; effect on intracellular GGPP levels [8]: decreased GGPP levels; effect on intracellular FPP levels [9]: increased FPP levels
> 1000 | CC(C)=CCC/C(C)=C/Cn1cc(CC(P(=O)([O-])[O-])P(=O)([O-])[O-])nn1.[Na+].[Na+].[Na+].[Na+] [Compound 11, Sodium (E)-(2-(1-(3,7-dimethylocta-2,6-dien-1-yl)-1H-1,2,3-triazol-4-yl)ethane-1,1-diyl)bis(phosphonate)] | only weakly disrupted Rap1a geranylgeranylation | neither of the individual olefin isomers (11 or 19) nor the related epoxides (12 or 20) displayed inhibitory activity |  | has no effect on intracellular light chain levels | IC50 [10]: > 500 µM; disruption of Rap1a geranylgeranylation at 10 µM ([2]; Figure 3B): only weakly disrupted Rap1a geranylgeranylation
> 1000 | CC(C)=CCC/C(C)=C\Cn1cc(CC(P(=O)([O-])[O-])P(=O)([O-])[O-])nn1.[Na+].[Na+].[Na+].[Na+] [Compound 19, Sodium (Z)-(2-(1-(3,7-dimethylocta-2,6-dien-1-yl)-1H-1,2,3-triazol-4-yl)ethane-1,1-diyl)bis(phosphonate)] | effectively disrupted both Rap1a and Rab6 geranylation | neither of the individual olefin isomers (11 or 19) nor the related epoxides (12 or 20) displayed inhibitory activity | effectively disrupted both Rap1a and Rab6 geranylation | This activity is a consequence of the neryl triazole 19; also recorded: disrupts monoclonal protein trafficking | GGDPS activity, comparison in words [5]: slightly less potent; concentration at which unmodified Rap1a is observed ([2]; Figure 3B): 1 µM; effect on intracellular GGPP levels [8]: even more potently decreased GGPP levels; also recorded: depletes cells of GGPP; effect on intracellular FPP levels [9]: increased FPP levels; also recorded: increases intracellular FPP levels
 | CC(C)=CCC/C(C)=C/CC/C(C)=C/CC(P(=O)(O)O)P(=O)(O)O [Compound 21, 2E,6E-farnesyl bisphosphonate] |  |  |  |  | fold more potent than the 2E,6Z-isomer 22 ([1]; ref earlier studies): about 6 fold
 | CC(C)=CCC/C(C)=C/CC(C/C=C(\C)CCC=C(C)C)(P(=O)(O)O)P(=O)(O)O [DGBP, digeranyl bisphosphonate, reference compound] | accumulation of unmodified Rap1a and Rab6 |  | accumulation of unmodified Rap1a and Rab6 | accumulation of intracellular lambda light chain | concentration at which unmodified Rap1a is observed ([2]; Figure 3B): 10 µM; mode of GGDPS inhibition [1]: competitive with respect to FPP as opposed to IPP
 | CC(C)=CCC/C(C)=C\CC(C/C=C(/C)CCC=C(C)C)(P(=O)(O)O)P(=O)(O)O [dineryl bisphosphonate] |  |  |  |  | fold less potent GGDPS inhibitor than DGBP [1]: approximately 14 fold
 | CC(C)=CCCC(C)=CCC(P(=O)(O)O)P(=O)(O)O [geranyl bisphosphonate] |  |  |  |  | potency relative to the corresponding neryl bisphosphonate ([1]; monoalkyl series): at least one order of magnitude more potent
 | CC(C)=CCCC(C)=CCC(CC=C(C)CCC=C(C)C)(P(=O)(O)O)P(=O)(O)O [geranyl/neryl] |  |  |  |  | fold less potent GGDPS inhibitor than DGBP [1]: approximately 14 fold

Source: publication PMC4067939 (Bioorganic & medicinal chemistry, 2014)
